Calls of active or inactive are those of the source. The rule behind the calls is not given here.
Key:
[1] = test system: HT-29; test: Anticancer activity against human HT29 cells after 72 hrs by Hoechst test; type: functional, cell-based; details: HT-29, 72 h
How it was run: (§1)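 Cells seeded at 0.5–1 × 10^4/well for 24 h, then exposed in triplicate to a concentration titration for 72 h. Drug stock 0.5 M in DMSO, final DMSO ≤0.1%. Cells rinsed with PBS, fixed in 70% ethanol, and stained for DNA (Hoechst). IC50/IC90 taken from best-fit curves (linear or exponential) of % survival vs concentration, ≥3 independent experiments.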

[2] = test system: CT26; test: Anticancer activity against mouse CT26 cells after 72 hrs by Hoechst test; type: functional, cell-based; details: CT26, 72 h; how it was run: as §1
[3] = test system: BXPC-3; test: Anticancer activity against human BXPC3 cells after 72 hrs by Hoechst test; type: functional, cell-based; details: BXPC-3, 72 h; how it was run: as §1
[4] = Anticancer activity against human SK-ES cells after 72 hrs by Hoechst test; type: functional, cell-based; how it was run: as §1
[5] = Anticancer activity against mouse Pan02 cells after 72 hrs by Hoechst test; type: functional, cell-based; details: Pan02, 72 h; how it was run: as §1
[6] = test system: LS-1034; test: Anticancer activity against human LS1034 cells after 72 hrs by Hoechst test; type: functional, cell-based; details: LS-1034, 72 h; how it was run: as §1
[7] = test system: U-251; test: Anticancer activity against human U251 cells after 72 hrs by Hoechst test; type: functional, cell-based; how it was run: as §1
[8] = Anticancer activity against human MES-SA DXS cells after 72 hrs by Hoechst test; type: functional, cell-based; how it was run: as §1
[9] = Anticancer activity against human MES-SA cells after 72 hrs by Hoechst test; type: functional, cell-based; how it was run: as §1
[10] = Anticancer activity against human astrocytes cells after 72 hrs by Hoechst test; type: ADME, cell-based, Astrocyte; details: for IC50: Homo sapiens, Astrocyte, 72 h; for IC90 at 72 h: human, human astrocytes; how it was run: as §1
[11] = test system: HUVEC; test: Effect on cell viability of HUVEC cells after 48 hrs; type: functional, cell-based; details: Homo sapiens
How it was run: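 HUVEC grown at 37 °C, 5% CO2. Seeded in 96-well plates, then exposed to a concentration titration for 48 h. Viability read by Hoechst DNA fluorescence after ethanol fixation. IC50/IC90 from best-fit curves of ≥3 independent experiments.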

[12] = test system: HUVEC; test: Antiangiogenic activity against HUVEC cells assessed as tube formation at 80 uM after 24 hrs; type: functional, cell-based; details: Homo sapiens
How it was run: (§2)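 HUVEC (5 × 10^4 cells/well) seeded on a matrigel layer in supplemented EGM-2 medium. Test agent added at 80 µM, triplicate wells, incubated 3 to 24 h. Tube formation was visualized by light microscopy and photographed at ×40.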

[13] = test system: Mus musculus; test: Inhibition of HDAC in po dosed mouse 4T1 tumor implanted in BALB/c mouse assessed as histone acetylation level after 4 hrs; type: functional
How it was run: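 Balb/c mice carrying sc 4T1 tumors (5 × 10^4 cells implanted), dosed orally at 100 mg/kg once tumors reached 1.0 cm³. Tumors excised 4 h later and histones extracted; 5 µg protein run on 15% SDS gels. Western blot for acetyl-H4 (Lys-12), normalized to pan-H3; fold change versus untreated.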

[14] = test system: HT-29; test: Antitumor activity against human HT29 xenografted CD1 mouse at 50 mg/kg, po; type: functional, organism-based; set-up: dose 50 mg/kg
How it was run: (§3)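 Male nude CD1 mice implanted sc in the flank with HT-29 cells. Once tumors were palpable, oral dosing at 50 mg/kg (water vehicle), with vehicle-only controls; 14 controls, 12 per treated group. Tumors measured by caliper twice weekly, volume = (L × W²)/2. At the end, blood drawn for serum CEA.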

[15] = test system: HT-29; test: Antitumor activity against human HT29 xenografted CD1 mouse assessed as decrease in CEA level; type: functional; how it was run: as §3
[16] = test system: CT26; test: Anticancer activity against mouse CT26 cells after 72 hrs in the presence of semicarbazide by Hoechst test; type: functional, cell-based; details: CT26, 72 h
How it was run: (§4)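 Same 72 h Hoechst viability titration, run with or without co-addition of 500 µM semicarbazide as formaldehyde scavenger. IC50 and IC90 derived from dose-response curves.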

[17] = test system: HT-29; test: Anticancer activity against human HT29 cells after 72 hrs in the presence of semicarbazide by Hoechst test; type: functional, cell-based; details: HT-29, 72 h; how it was run: as §4
[18] = test system: LS-1034; test: Anticancer activity against human LS1034 cells after 72 hrs in the presence of semicarbazide by Hoechst test; type: functional, cell-based; details: LS-1034, 72 h; how it was run: as §4
[19] = test system: BXPC-3; test: Anticancer activity against human BXPC3 cells after 72 hrs in the presence of semicarbazide by Hoechst test; type: functional, cell-based; details: BXPC-3, 72 h; how it was run: as §4
[20] = test system: HT-29; test: Anticancer activity against human HT29 cells after 72 hrs in the presence of HMTA by Hoechst test; type: functional, cell-based; details: HT-29, 72 h
How it was run: (§5)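 Same 72 h Hoechst viability titration, with or without co-addition of hexamethylenetetramine (HMTA) at 250 µM. IC50 and IC90 derived from dose-response curves.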

[21] = test system: CT26; test: Anticancer activity against mouse CT26 cells after 72 hrs in the presence of HMTA by Hoechst test; type: functional, cell-based; details: CT26, 72 h; how it was run: as §5
[22] = test system: LS-1034; test: Anticancer activity against human LS1034 cells after 72 hrs in the presence of HMTA by Hoechst test; type: functional, cell-based; details: LS-1034, 72 h; how it was run: as §5
[23] = test system: BXPC-3; test: Anticancer activity against human BXPC3 cells after 72 hrs in the presence of HMTA by Hoechst test; type: functional, cell-based; details: BXPC-3, 72 h; how it was run: as §5
[24] = test system: HT-29; test: Anticancer activity against human HT29 cells after 72 hrs in the presence of succinate by Hoechst test; type: functional, cell-based; details: HT-29, 72 h
How it was run: (§6)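 Same 72 h Hoechst viability titration, with or without co-addition of succinic acid at 2.5 mM. IC50 and IC90 derived from dose-response curves.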

[25] = test system: CT26; test: Anticancer activity against mouse CT26 cells after 72 hrs in the presence of succinate by Hoechst test; type: functional, cell-based; details: CT26, 72 h; how it was run: as §6
[26] = test system: LS-1034; test: Anticancer activity against human LS1034 cells after 72 hrs in the presence of succinate by Hoechst test; type: functional, cell-based; details: LS-1034, 72 h; how it was run: as §6
[27] = test system: BXPC-3; test: Anticancer activity against human BXPC3 cells after 72 hrs in the presence of succinate by Hoechst test; type: functional, cell-based; details: BXPC-3, 72 h; how it was run: as §6
[28] = test system: HUVEC; test: Antiangiogenic activity against HUVEC cells assessed as tube formation at 80 uM after 3 hrs; type: functional, cell-based; details: Homo sapiens; how it was run: as §2
[29] = test system: HUVEC; test: Antiangiogenic activity against HUVEC cells assessed as tube formation at 80 uM after 8 hrs; type: functional, cell-based; details: Homo sapiens; how it was run: as §2

Compound | IC50 [1] | IC90 [1] | IC50 [2] | IC90 [2] | IC50 [3] | IC50 [4] | IC90 [4] | IC50 [5] | IC90 [5] | IC50 [6] | IC50 ([7]; Homo sapiens, U-251, 72 h) | IC50 [8] | IC50 [9] | IC50 [10] | IC90 at 72 h [10] | IC50 [11] | IC90 [11] | Activity [12] | Activity [13] | IC90 ([7]; Homo sapiens, U-251, 72 h) | also measured
CCCC(=O)OCn1c(=O)c(F)cn(C2CCCO2)c1=O (centres undefined) | 35 µM | 84 µM | 27 µM | 76 µM | 81 µM | 47 µM | 81 µM | 46 µM | 149 µM | 42 µM | 55 µM | 54 µM | 71 µM | 200 µM | 323 µM | 100 µM | 170 µM | Active | 2 | – | IC90 [6]: 79 µM; IC50 ([7]; u-251): 107 µM; Activity [14]: Active; Activity [15]: Active; IC50 [16]: 52 µM; IC90 [16]: 105 µM; IC50 [17]: 51 µM; IC90 [17]: 138 µM; IC50 [18]: 34 µM; IC90 [18]: 94 µM; IC50 [19]: 88 µM; IC90 [19]: 280 µM
O=c1c(F)cn(C2CCCO2)c(=O)n1CO (centres undefined) | 67 µM | – | 99 µM | 170 µM | 74 µM | 45 µM | 80 µM | 96 µM | 219 µM | 84 µM | 103 µM | 63 µM | 79 µM | 187 µM | 476 µM | 70 µM | 120 µM | – | – | 223 µM | IC50 [16]: 132 µM; IC90 [16]: 252 µM; IC50 [17]: 164 µM; IC90 [17]: 303 µM; IC50 [18]: 132 µM; IC90 [18]: 296 µM; IC50 [19]: 160 µM; IC90 [19]: 460 µM
CCOP(=O)(OCC)OCn1c(=O)c(F)cn(C2CCCO2)c1=O (centres undefined) | 19 µM | 80 µM | – | – | – | – | – | – | – | – | 73 µM | – | – | 832 µM | 2790 µM | – | – | – | – | 287 µM | –
O=c1[nH]c(=O)n(C2CCCO2)cc1F (centres undefined) [TEGAFUR] | – | – | – | – | – | 174 µM | 531 µM | 179 µM | 637 µM | – | 384 µM | – | – | 4290 µM | 7680 µM | 1000 µM | 3400 µM | inactive | 2 | 1280 µM | Activity [14]: Active; Activity [15]: Active; IC50 [20]: 158 µM; IC90 [20]: 612 µM; IC50 [21]: 107 µM; IC90 [21]: 464 µM; IC50 [22]: 193 µM; IC90 [22]: 852 µM; IC50 [23]: 145 µM; IC90 [23]: 654 µM; IC50 [24]: 158 µM; IC90 [24]: 644 µM; IC50 [25]: 90 µM; IC90 [25]: 311 µM; IC50 [26]: 172 µM; IC90 [26]: 617 µM; IC50 [27]: 154 µM; IC90 [27]: 719 µM; Activity [28]: inactive; Activity [29]: inactive

— ChEMBL document CHEMBL1140720, “Novel prodrugs of tegafur that display improved anticancer activity and antiangiogenic properties” (J Med Chem, 2008)
